pIC50: −log10 of the molar value. Activity calls are given as the source filed them. No cut-off for these calls is given here.
Assays:
A549 [1] = assay: Downregulation of cyclin A expression in human A549 cells at G1 phase at 5 to 100 nM after 24 to 48 hrs by Western blot analysis; type: functional, cell-based
Procedure, shortened: (§1)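 A549 cells treated with a range of concentrations for 24 or 48 h. Lysates run on 6–15% SDS-PAGE and blotted to PVDF, blocked in 5% milk/PBST. Primary antibodies overnight at 4 °C, secondary 2 h at room temperature, ECL detection. Representative of three independent experiments.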

A549 [2] = assay: Antiproliferative activity against human A549 cells after 3 days by SRB assay; type: functional, cell-based; details: A549, 72 h
Procedure, shortened: (§2)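 Cells seeded at 5 × 10^4 cells/mL and exposed to a range of concentrations for 3 days. Fixed with 10% TCA, then SRB stain read. Growth expressed as % of solvent-treated control. IC50 obtained by nonlinear regression of percent survival versus concentration.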

PC-3 = assay: Antiproliferative activity against human PC3 cells after 3 days by SRB assay; type: functional, cell-based; details: PC-3, 72 h; procedure, shortened: as §2
T47D = assay: Antiproliferative activity against human T47D cells after 3 days by SRB assay; type: functional, cell-based; details: 72 h; procedure, shortened: as §2
[3] = target: Hepatocyte growth factor receptor (Homo sapiens) (UniProt P08581); assay: Inhibition of c-Met-mediated MTOR phosphorylation in HGF-stimulated human A549 cells pretreated at 5 to 100 nM by Western blot analysis; type: cell-based
Sequence of Hepatocyte growth factor receptor (Homo sapiens) (P08581 whole entry): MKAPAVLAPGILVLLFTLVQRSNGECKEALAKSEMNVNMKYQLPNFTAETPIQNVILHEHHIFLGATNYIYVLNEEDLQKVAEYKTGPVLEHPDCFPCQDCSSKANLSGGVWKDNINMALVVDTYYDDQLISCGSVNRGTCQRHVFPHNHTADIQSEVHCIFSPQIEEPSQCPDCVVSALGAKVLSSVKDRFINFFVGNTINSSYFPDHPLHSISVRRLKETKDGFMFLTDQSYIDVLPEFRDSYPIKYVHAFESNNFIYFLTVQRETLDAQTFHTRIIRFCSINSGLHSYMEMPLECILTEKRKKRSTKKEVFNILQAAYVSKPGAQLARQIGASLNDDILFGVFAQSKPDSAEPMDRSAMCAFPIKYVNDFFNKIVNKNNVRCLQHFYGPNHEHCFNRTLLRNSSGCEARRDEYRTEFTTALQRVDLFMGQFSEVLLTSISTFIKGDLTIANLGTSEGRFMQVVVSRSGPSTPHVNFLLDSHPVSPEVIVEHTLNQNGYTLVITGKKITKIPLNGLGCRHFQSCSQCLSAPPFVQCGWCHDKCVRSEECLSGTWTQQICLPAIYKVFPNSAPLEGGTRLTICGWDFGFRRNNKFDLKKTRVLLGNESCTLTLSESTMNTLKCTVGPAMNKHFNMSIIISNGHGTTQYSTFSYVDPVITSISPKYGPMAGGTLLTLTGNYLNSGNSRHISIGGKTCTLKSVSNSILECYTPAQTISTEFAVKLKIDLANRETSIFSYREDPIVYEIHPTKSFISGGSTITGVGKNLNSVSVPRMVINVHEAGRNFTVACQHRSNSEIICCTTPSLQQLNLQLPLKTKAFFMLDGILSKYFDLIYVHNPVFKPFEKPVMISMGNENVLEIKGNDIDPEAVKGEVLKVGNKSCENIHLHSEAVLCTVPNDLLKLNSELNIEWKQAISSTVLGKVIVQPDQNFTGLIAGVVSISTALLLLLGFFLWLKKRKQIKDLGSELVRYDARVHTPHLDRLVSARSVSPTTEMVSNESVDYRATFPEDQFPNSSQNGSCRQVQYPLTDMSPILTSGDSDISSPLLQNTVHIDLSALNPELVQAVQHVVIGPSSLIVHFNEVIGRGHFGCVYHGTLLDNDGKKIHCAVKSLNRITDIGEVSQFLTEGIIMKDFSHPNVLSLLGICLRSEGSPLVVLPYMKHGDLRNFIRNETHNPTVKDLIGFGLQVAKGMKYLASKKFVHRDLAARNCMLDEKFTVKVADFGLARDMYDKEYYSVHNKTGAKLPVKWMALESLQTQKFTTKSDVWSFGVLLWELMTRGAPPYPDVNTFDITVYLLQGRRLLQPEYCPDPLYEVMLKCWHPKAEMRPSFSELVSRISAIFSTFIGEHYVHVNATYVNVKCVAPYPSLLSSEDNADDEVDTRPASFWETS
Procedure, shortened: (§3)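 A549 cells pretreated for 2 h with the compound at 5, 20 or 100 nM, then stimulated with HGF (50 ng/mL) for 10 min. c-Met and its downstream signalling proteins read by Western blot (SDS-PAGE, PVDF transfer, ECL detection).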

Mus musculus = assay: Toxicity in BALB/c mouse xenografted with human A549 cells in assessed as overt signs at 0.5 mg/kg, po once daily for 14 days measured for 27 days relative to control; type: organism-based; design: dose 0.5 mg/kg, route oral; details: in vivo, 648 h
Procedure, shortened: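 Female nu/nu mice were injected sc in the right flank with 3 × 10^6 A549 cells. At about 100 mm3 tumour volume, mice were randomised into groups of five. Compound was given orally at 0.2 or 0.5 mg/kg once daily for 14 days in ethanol/Tween 80/H2O (1:1:98). Body weight and overt toxicity were monitored against vehicle controls.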

A549 [4] = assay: Cell cycle arrest in human A549 cells assessed as accumulation at G2/M phase at 20 nM after 24 hrs by propidium iodide staining-based flow cytometric analysis (reference value: 18.9 %); type: functional
A549 [5] = assay: Downregulation of CDK4 expression in human A549 cells at G1 phase at 5 to 100 nM after 24 to 48 hrs by Western blot analysis; type: functional, cell-based; procedure, shortened: as §1
A549 [6] = assay: Downregulation of cyclin E expression in human A549 cells at G1 phase at 5 to 100 nM after 24 to 48 hrs by Western blot analysis; type: functional, cell-based; procedure, shortened: as §1
[7] = target: Serine/threonine-protein kinase mTOR (Homo sapiens) (UniProt P42345); assay: Inhibition of MTOR-mediated p70S6K activation in human A549 cells at 20 nM after 24 to 48 hrs by Western blot analysis; type: cell-based
Procedure, shortened: (§4)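 A549 cells (RPMI 1640, 10% FBS, 37 °C, 5% CO2) exposed to the compound at various concentrations for 24 or 48 h. Lysates run on 6–15% SDS-PAGE, transferred to PVDF, probed with primary antibodies overnight at 4 °C, and detected by ECL. Blots shown are representative of three independent experiments.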

[8] = target: Hepatocyte growth factor receptor (Homo sapiens) (UniProt P08581); assay: Inhibition of c-Met-mediated STAT3 phosphorylation in HGF-stimulated human A549 cells pretreated at 5 to 100 nM by Western blot analysis; type: cell-based; procedure, shortened: as §3
A549 [9] = assay: Cell cycle arrest in human A549 cells assessed as accumulation at G0/G1 phase at 5 nM after 24 hrs by propidium iodide staining-based flow cytometric analysis (reference value: 49.6 %); type: functional
A549 [10] = assay: Cell cycle arrest in human A549 cells assessed as accumulation at S phase at 20 nM after 48 hrs by propidium iodide staining-based flow cytometric analysis (reference value: 31.6 %); type: functional
[11] = target: Hepatocyte growth factor receptor (Homo sapiens) (UniProt P08581); assay: Inhibition of c-Met phosphorylation at Tyr1003 in HGF-stimulated human A549 cells pretreated at 5 to 100 nM for 2 hrs by Western blot analysis; type: cell-based; procedure, shortened: as §3
[12] = target: Hepatocyte growth factor receptor (Homo sapiens) (UniProt P08581); assay: Inhibition of c-Met phosphorylation at Tyr1230/1234/1235 in HGF-stimulated human A549 cells pretreated at 5 to 100 nM for 2 hrs by Western blot analysis; type: cell-based; procedure, shortened: as §3
SNU-638 = assay: Antiproliferative activity against human SNU638 cells after 3 days by SRB assay; type: functional, cell-based; details: SNU-638, 72 h; procedure, shortened: as §2
A549 [13] = assay: Cell cycle arrest in human A549 cells assessed as accumulation at G2/M phase at 100 nM after 24 hrs by propidium iodide staining-based flow cytometric analysis (reference value: 18.9 %); type: functional
NCI-H358 = assay: Antiproliferative activity against human NCI-H358 cells after 3 days by SRB assay; type: functional, cell-based; details: NCI-H358, 72 h; procedure, shortened: as §2
SW480 = assay: Antiproliferative activity against human SW480 cells after 3 days by SRB assay; type: functional, cell-based; details: SW480, 72 h; procedure, shortened: as §2
[14] = target: Epidermal growth factor receptor (Homo sapiens) (UniProt P00533); assay: Inhibition of EGFR-mediated Akt phosphorylation in EGF-stimulated human A549 cells pretreated at 20 nM by Western blot analysis; type: cell-based
Sequence of Epidermal growth factor receptor (Homo sapiens) (P00533 whole entry): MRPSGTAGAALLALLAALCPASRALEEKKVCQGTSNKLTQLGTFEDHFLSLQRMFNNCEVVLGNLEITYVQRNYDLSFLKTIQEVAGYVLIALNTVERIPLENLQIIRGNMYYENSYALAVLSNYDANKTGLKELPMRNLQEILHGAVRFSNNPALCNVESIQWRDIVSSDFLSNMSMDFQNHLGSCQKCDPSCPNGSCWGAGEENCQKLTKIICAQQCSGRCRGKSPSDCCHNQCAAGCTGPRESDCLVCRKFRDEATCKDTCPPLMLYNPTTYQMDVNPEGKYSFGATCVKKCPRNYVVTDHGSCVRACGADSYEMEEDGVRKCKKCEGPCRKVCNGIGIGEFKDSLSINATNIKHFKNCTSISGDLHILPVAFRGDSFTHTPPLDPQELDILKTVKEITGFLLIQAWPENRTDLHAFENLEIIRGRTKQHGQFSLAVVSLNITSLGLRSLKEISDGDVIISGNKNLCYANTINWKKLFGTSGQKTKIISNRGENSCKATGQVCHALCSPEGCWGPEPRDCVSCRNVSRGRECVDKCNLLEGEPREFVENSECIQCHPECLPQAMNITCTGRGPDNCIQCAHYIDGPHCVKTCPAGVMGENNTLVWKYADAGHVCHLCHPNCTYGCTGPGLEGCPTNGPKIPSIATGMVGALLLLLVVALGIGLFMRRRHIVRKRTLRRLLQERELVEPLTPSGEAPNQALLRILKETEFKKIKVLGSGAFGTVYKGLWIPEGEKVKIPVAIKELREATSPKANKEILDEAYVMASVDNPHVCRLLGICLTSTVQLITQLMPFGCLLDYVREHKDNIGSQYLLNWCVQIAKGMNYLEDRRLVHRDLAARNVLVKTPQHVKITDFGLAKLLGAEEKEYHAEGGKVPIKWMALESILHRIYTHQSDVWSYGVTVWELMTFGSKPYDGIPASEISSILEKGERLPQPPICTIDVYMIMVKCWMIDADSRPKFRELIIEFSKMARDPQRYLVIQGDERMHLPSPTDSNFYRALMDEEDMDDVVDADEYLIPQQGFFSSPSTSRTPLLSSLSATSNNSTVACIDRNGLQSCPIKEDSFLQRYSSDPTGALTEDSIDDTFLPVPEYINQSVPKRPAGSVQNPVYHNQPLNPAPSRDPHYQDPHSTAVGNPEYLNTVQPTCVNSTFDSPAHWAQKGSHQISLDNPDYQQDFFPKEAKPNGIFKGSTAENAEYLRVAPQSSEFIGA
Procedure, shortened: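 A549 cells serum-starved 24 h, pretreated with 20 nM compound for 2 h, then stimulated with EGF (10 ng/mL) for 10 min. Levels of EGFR, Akt and ERK read by Western blot.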

[15] = target: Epidermal growth factor receptor (Homo sapiens) (UniProt P00533); assay: Inhibition of EGFR-mediated ERK1/2 phosphorylation in EGF-stimulated human A549 cells pretreated at 5 to 100 nM by Western blot analysis; type: cell-based
[16] = target: Signal transducer and activator of transcription 3 (Homo sapiens) (UniProt P40763); assay: Inhibition of STAT3 phosphorylation in human A549 cells after 24 hrs by Western blot analysis; type: cell-based; procedure, shortened: as §4
Sequence of Signal transducer and activator of transcription 3 (Homo sapiens) (P40763 whole entry): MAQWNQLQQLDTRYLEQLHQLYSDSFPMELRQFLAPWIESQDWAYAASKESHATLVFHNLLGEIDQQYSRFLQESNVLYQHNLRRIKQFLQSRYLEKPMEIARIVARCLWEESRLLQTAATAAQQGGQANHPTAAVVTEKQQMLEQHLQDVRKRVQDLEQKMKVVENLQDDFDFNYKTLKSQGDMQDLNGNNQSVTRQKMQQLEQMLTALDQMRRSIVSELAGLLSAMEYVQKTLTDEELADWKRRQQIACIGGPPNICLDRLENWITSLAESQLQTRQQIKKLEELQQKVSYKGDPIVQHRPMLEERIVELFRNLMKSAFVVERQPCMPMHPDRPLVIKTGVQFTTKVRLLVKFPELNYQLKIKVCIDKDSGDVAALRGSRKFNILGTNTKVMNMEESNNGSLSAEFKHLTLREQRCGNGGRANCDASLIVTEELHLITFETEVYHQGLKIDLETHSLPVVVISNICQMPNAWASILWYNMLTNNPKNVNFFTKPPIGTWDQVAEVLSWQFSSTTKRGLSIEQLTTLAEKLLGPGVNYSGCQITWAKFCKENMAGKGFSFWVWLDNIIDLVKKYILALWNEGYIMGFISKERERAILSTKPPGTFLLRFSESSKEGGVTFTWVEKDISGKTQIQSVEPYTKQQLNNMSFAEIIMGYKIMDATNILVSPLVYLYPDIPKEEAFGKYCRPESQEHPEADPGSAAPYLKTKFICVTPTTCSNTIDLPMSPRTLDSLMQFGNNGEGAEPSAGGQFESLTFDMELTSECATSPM

A549 [17] = assay: Downregulation of cyclin B1 expression in human A549 cells at G2/M phase at 5 to 100 nM after 24 to 48 hrs by Western blot analysis; type: functional, cell-based; procedure, shortened: as §1
[18] = target: Hepatocyte growth factor receptor (Homo sapiens) (UniProt P08581); assay: Inhibition of c-Met-mediated ERK1/2 phosphorylation in HGF-stimulated human A549 cells pretreated at 5 to 100 nM by Western blot analysis; type: cell-based; procedure, shortened: as §3
A549 [19] = assay: Antiproliferative activity against human A549 cells assessed as reduction in colonies after treatment for 24 hrs measured after 14 days using Giemsa staining; type: functional, cell-based
Procedure, shortened: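 A549 plated at 100 cells per 35 mm dish. After 24 h, medium with compound added for 24 h, then PBS wash and 14 days' growth in drug-free medium. Colonies methanol-fixed, Giemsa-stained, counted, and expressed as % of DMSO-treated control.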

[20] = target: Hepatocyte growth factor receptor (Homo sapiens) (UniProt P08581); assay: Inhibition of c-Met-mediated p70S6K phosphorylation in HGF-stimulated human A549 cells pretreated at 5 to 100 nM by Western blot analysis; type: cell-based; procedure, shortened: as §3
A549 [21] = assay: Upregulation of p21 expression in human A549 cells at G1 phase at 5 to 100 nM after 24 to 48 hrs by Western blot analysis; type: functional, cell-based; procedure, shortened: as §4
HCT-116 = assay: Antiproliferative activity against human HCT116 cells after 3 days by SRB assay; type: functional, cell-based; details: HCT-116, 72 h; procedure, shortened: as §2

C=C(C)[C@@]12O[C@@]3(/C=C/C=C/CCCCC)O[C@@H]1[C@@H]1[C@@H]4O[C@]4(CO)[C@@H](O)[C@]4(O)C(=O)C(C)=C[C@H]4[C@@]1(O3)[C@H](C)[C@H]2OC(C)=O [YUANHUADINE]
Activity (A549 [1]): Active
pIC50 (A549 [2]): 7.92
pIC50 (PC-3): 5.13
pIC50 (T47D): 4.90
inhibition [3]: Active
Activity (Mus musculus): Non-toxic
Activity (A549 [4]): 24.5%
Activity (A549 [5]): Active
Activity (A549 [6]): Active
inhibition [7]: Active
inhibition [8]: Active
Activity (A549 [9]): 67%
Activity (A549 [10]): 15.6%
inhibition [11]: Active
inhibition [12]: Active
pIC50 (SNU-638): < 4.70
Activity (A549 [13]): 28%
pIC50 (NCI-H358): 5.04
pIC50 (SW480): 4.93
inhibition [14]: Active
inhibition [15]: Active
inhibition [16]: Dose-dependent effect
Activity (A549 [17]): Active
inhibition [18]: Active
Activity (A549 [19]): Active
inhibition [20]: Active
Activity (A549 [21]): Active
pIC50 (HCT-116): 4.99
